These results are taken from PubChem BioAssay.

Active and inactive are the calls of the source.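 The calls were made as follows, unless noted: active = viability at or under a set limit in both replicates, limit being median viability minus 3 SD (cut at about 48% in these data, passing the limit was not always enough); inconclusive = at or under the limit in just one replicate; inactive = at or above the limit in both replicates.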

A short description of experiment [1]: reducers of endogenous Her2 protein level, primary screen, SKBR3 breast tumor cells, AlphaScreen, ATP viability (AID 461;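 active = Her2 level under about 52% in both replicate screens, with viability over 70% of control, limit read from the data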;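 as to Her2 level: lower value means less Her2 protein in the cells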;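 as to viability: percent of carrier control wells set as 100% viability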). The settings on record: 18-24 h, measured here: SKBR3 viability, ATP luminescence, at 10 µM. (Bead proximity is the source of the signal in Alpha formats.)
Experiment [2] addresses Receptor tyrosine-protein kinase erbB-2 (Homo sapiens) (UniProt P04626). The description is as above. The note with it: 18-24 h, at 10 µM, stronger effect = lower value.
Experiment [3] in a line: SK-BR-3 cell growth inhibitors, pilot screen, 24 h, human (AID 572;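 active = viability at or below 10% of carrier control in both of two separate runs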;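 also: compound exposure lasted between 18 and 24 h rather than exactly 24 h; 100% = carrier-treated control wells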). The settings on record: SK-BR-3 viability, CellTiter-Glo luminescence, at 10 µM, stronger effect = lower value. In general terms: In ATP-based viability assays light output follows the ATP content of the culture.
Experiment [4] can be described thus: HUVEC growth inhibition – cell-based, human, primary screen (AID 575;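 active = viability at or below 30% in both replicate assays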;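 also: 100% = median of untreated cell wells with 0.1% DMSO on each plate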). The settings on record: HUVEC proliferation, CellTiter-Glo luminescence, 72 h; at 10 µM; stronger effect = lower value. In short, it runs like this: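 Assay system: primary human umbilical vein endothelial cells / Buffer or medium: endothelial basal medium with 2% FBS plus growth supplements / Compound dosing: one dose, 10 µM final, 0.1% DMSO / Timing: 72 h treatment at 37 °C / Signal: CTG luminescence / Benchmarks: 32 DMSO-only cell-control wells (high), 32 MePR drug-control wells (low) per plate / Plate: collagen-coated 384-well format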

Experiment [5] in a line: growth inhibitors of H69AR lung tumor, primary screen, human, duplicate replicates (AID 580).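 Also: 100% = mean luminescence of untreated wells and 0% = no signal.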 The note with it: H69AR lung tumor cells viability, ATP luminescence, 72 h; at 10 µM; stronger effect = lower value.
Experiment [6] in a line: reversal of MRP1-mediated doxorubicin resistance, pilot screen, H69AR cells, doxorubicin co-treatment (AID 601;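 active = viability loss from added drug above about 55%, and viability with drug at most 40%, in both replicates, limit read from the data, passing the limit was not always enough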). The note with it: CellTiter-Glo, 72 h, at 10 µM; for differential viability (reversal): stronger effect = higher value.
Experiment [7] can be described thus: 384-well plate pilot, post-Golgi transport modulator project, inhibition of yeast transport mutant growth (AID 636; in the data active = inhibition above about 31%). The note with it: absorbance 615 nm, about 18 h, stronger effect = higher value.
A short description of experiment [8]: growth suppression of yeast trafficking mutant, preliminary HTS, modulators of trafficking downstream of Golgi apparatus project, 1536-format plate, OD 615 nm (AID 637; in the data active = inhibition above about 30%). The settings on record: yeast transport mutant growth, absorbance 615 nm, 18 h; stronger effect = higher value.
Setting [9] is: H69AR cells + 2 uM doxorubicin, measured here: viability with 2 uM doxorubicin, stronger effect = lower value.
The mark [10] stands for this setting: H69AR cells, compound alone cytotoxicity.

Chain of Receptor tyrosine-protein kinase erbB-2 (Homo sapiens) (P04626 whole entry, looked up): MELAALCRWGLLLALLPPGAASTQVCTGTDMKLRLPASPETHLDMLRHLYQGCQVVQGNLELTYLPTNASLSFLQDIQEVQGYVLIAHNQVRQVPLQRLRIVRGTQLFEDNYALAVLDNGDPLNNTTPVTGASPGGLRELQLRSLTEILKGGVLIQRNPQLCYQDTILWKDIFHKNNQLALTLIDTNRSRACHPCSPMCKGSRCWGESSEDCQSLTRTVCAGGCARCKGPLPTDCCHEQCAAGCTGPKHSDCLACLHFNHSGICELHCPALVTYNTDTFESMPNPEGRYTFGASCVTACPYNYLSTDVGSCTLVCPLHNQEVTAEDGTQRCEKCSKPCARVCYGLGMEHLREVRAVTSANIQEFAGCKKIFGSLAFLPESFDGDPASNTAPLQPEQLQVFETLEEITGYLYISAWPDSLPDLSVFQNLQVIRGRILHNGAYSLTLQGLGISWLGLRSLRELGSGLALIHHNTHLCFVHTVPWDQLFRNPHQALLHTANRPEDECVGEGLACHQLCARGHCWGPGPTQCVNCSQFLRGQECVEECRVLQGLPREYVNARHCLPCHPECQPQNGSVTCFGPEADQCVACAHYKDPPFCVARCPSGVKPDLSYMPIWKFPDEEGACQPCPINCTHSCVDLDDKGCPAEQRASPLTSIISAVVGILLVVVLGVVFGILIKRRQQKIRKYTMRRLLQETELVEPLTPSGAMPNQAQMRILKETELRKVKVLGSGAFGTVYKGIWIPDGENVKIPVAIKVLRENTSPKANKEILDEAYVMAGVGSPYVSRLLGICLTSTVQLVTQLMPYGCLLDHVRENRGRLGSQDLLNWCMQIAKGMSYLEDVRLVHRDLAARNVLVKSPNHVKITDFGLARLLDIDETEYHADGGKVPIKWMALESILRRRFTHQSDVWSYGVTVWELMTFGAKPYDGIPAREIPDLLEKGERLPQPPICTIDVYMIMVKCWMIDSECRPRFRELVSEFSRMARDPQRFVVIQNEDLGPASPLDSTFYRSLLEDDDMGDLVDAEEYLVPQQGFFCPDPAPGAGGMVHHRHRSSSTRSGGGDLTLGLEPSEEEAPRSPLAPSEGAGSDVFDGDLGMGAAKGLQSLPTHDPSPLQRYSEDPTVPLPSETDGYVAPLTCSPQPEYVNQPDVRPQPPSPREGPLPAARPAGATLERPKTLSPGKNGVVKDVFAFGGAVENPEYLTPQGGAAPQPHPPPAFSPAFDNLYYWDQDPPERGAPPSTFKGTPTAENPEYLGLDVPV

One may read the viability as a read-out of living cells in per cent, often relative to untreated cells. As a reminder, the inhibition is the drop in the measured response relative to a control, in per cent. As to `COc1cccc(C(=O)OCn2nnc3ccccc3c2=O)c1`, the viability in experiment [1] is 88%; in experiment [3] it was 88% (inactive); in experiment [4], 108% (inactive); in experiment [5], 114% (inactive); in experiment [6] (setting [9]), 109%; in experiment [6] (setting [10]) it was 114%. Also, in experiment [2], the Her2 level was 92.5% (inactive). For the same compound, the differential viability (reversal) in experiment [6] (H69AR cells + 2 uM doxorubicin) is 4.58% (inactive). Further, the inhibition was -0.13% (inactive) in experiment [7] and 16.5% (inactive) in experiment [8].
On to `COC(=O)Cn1c2c(c3cc(C)ccc31)CCCC2`, for which the viability was 83% in experiment [1]; 83% (inactive) in experiment [3]; 103% (inactive) in experiment [4]; 102% (inactive) in experiment [5]; 94.1% in experiment [6] (setting [9]); 102% in experiment [6] (setting [10]). Moreover, in experiment [2], the Her2 level is 99% (inactive). In addition, the differential viability (reversal) in experiment [6] (H69AR cells + 2 uM doxorubicin) was 8.28% (inactive). For the same compound, the values for the inhibition in experiment [7] and in experiment [8] were -4.74% (inactive) and 4.75% (inactive), respectively.
`CCCC(=O)Nc1cccc(NC(=O)CN2CCN(c3ccccc3OC)CC2)c1`: the viability in experiment [1] was 98.5%; in experiment [3], 98.5% (inactive); in experiment [4], 96.6% (inactive); in experiment [5], 82.9% (inactive); in experiment [6] (setting [9]) it was 86.6%; in experiment [6] (setting [10]), 82.9%. The Her2 level in experiment [2] was 83% (inactive). Further, in experiment [6] (H69AR cells + 2 uM doxorubicin), the differential viability (reversal) was -3.71% (inactive). For the same compound, the inhibition in experiment [7] was -5.81% (inactive); in experiment [8] it was -4.92% (inactive).
For `O=C(Nc1ccc2c(c1)OCCO2)c1ccco1`, the viability was 83% in experiment [1]; 83% (inactive) in experiment [3]; 78.7% (inactive) in experiment [4]; 86.5% (inactive) in experiment [5]; 79.7% in experiment [6] (setting [9]); 86.5% in experiment [6] (setting [10]). The Her2 level in experiment [2] was 106% (inactive). Moreover, the differential viability (reversal) in experiment [6] (H69AR cells + 2 uM doxorubicin) is 6.8% (inactive). Also, the figures for the inhibition in experiment [7] and in experiment [8] were 2.47% (inactive) and -5.08% (inactive), respectively.
On to `Cc1ccc(S(=O)(=O)NCCN2CCOCC2)cc1C`, for which the viability in experiment [1] was 88.5%; in experiment [3] it was 88.5% (inactive); in experiment [4], 91.7% (inactive); in experiment [5] it was 86.1% (inactive); in experiment [6] (setting [9]), 91.3%; in experiment [6] (setting [10]) it was 86.1%. In addition, the Her2 level in experiment [2] was 93% (inactive). Besides, the differential viability (reversal) in experiment [6] (H69AR cells + 2 uM doxorubicin) is -5.21% (inactive). In addition, the inhibition in experiment [7] is -0.52% (inactive); in experiment [8], -1.11% (inactive).
Consider `CCOc1ccc(OCc2cccc(C(=O)O)c2)cc1`, for which the viability was 108% in experiment [1]; 108% (inactive) in experiment [3]; 77.6% (inactive) in experiment [4]; 89.6% (inactive) in experiment [5]; 79.1% in experiment [6] (setting [9]); 89.6% in experiment [6] (setting [10]). For the same compound, the Her2 level in experiment [2] was 106% (inactive). Besides, in experiment [6] (H69AR cells + 2 uM doxorubicin), the differential viability (reversal) is 10.5% (inactive). In addition, the inhibition in experiment [7] was -1.6% (inactive); in experiment [8], -3.87% (inactive).
Take `CC(C)(Oc1ccc(Cl)cc1)C(=O)NC1CCSC1=O` (stereo not given): the viability in experiment [1] was 101%; in experiment [3], 101% (inactive); in experiment [4] it was 90.3% (inactive); in experiment [5], 114% (inactive); in experiment [6] (setting [9]) it was 94.6%; in experiment [6] (setting [10]), 114%. Besides, in experiment [2], the Her2 level is 104% (inactive). Moreover, the differential viability (reversal) in experiment [6] (H69AR cells + 2 uM doxorubicin) is 19.5% (inactive). The values for the inhibition in experiment [7] and in experiment [8] were 0.27% (inactive) and -9.52% (inactive), respectively.
On to `O=C(CSc1nc2ccccc2n1CC(=O)N1CCCC1)Nc1nccs1`, for which the viability was 106% in experiment [1]; 106% (inactive) in experiment [3]; 98.4% (inactive) in experiment [4]; 95.3% (inactive) in experiment [5]; 78.9% in experiment [6] (setting [9]); 95.3% in experiment [6] (setting [10]). The Her2 level in experiment [2] is 93% (inactive). For the same compound, the differential viability (reversal) in experiment [6] (H69AR cells + 2 uM doxorubicin) was 16.4% (inactive). The figures for the inhibition in experiment [7] and in experiment [8] were -0.92% (inactive) and -6.73% (inactive), respectively.
For the compound `Cc1cc(OC(=O)N2CCOCC2)cc(C)c1Cl`, the viability in experiment [1] is 93.5%; in experiment [3] it was 93.5% (inactive); in experiment [4], 88.7% (inactive); in experiment [5], 105% (inactive); in experiment [6] (setting [9]) it was 84.9%; in experiment [6] (setting [10]), 105%. The Her2 level in experiment [2] is 94.5% (inactive). Besides, the differential viability (reversal) in experiment [6] (H69AR cells + 2 uM doxorubicin) is 19.9% (inactive). The inhibition in experiment [7] is -3.55% (inactive); in experiment [8], -6.35% (inactive).
As to `Cc1cc(C(=O)O)ccc1-n1c(C)ccc1C`, the viability in experiment [1] was 100%; in experiment [3], 100% (inactive); in experiment [4], 89.6% (inactive); in experiment [5], 93.2% (inactive); in experiment [6] (setting [9]), 91.8%; in experiment [6] (setting [10]) it was 93.2%. Further, in experiment [2], the Her2 level was 92% (inactive). Besides, the differential viability (reversal) in experiment [6] (H69AR cells + 2 uM doxorubicin) is 1.35% (inactive). Besides, the inhibition in experiment [7] was 1.32% (inactive); in experiment [8] it was -4.52% (inactive).
For `CCOC(=O)N1CCN(Cc2cc(=O)oc3ccc4ccccc4c23)CC1`, the viability in experiment [1] is 91.5%; in experiment [3], 91.5% (inactive); in experiment [4], 79.9% (inactive); in experiment [5] it was 87.3% (inactive); in experiment [6] (setting [9]) it was 79.6%; in experiment [6] (setting [10]), 87.3%. The Her2 level in experiment [2] is 86% (inactive). Moreover, the differential viability (reversal) in experiment [6] (H69AR cells + 2 uM doxorubicin) is 7.66% (inactive). In addition, the inhibition was -7.07% (inactive) in experiment [7] and 2.86% (inactive) in experiment [8].
For `C=CCN1C(=O)C2(c3ccccc31)C1CCCC=C1C(C#N)=C(N)C2(C#N)C#N` (stereo not given), the viability in experiment [1] is 81%; in experiment [3], 81% (inactive); in experiment [4] it was 62.7% (inactive); in experiment [5] it was 76.4% (inactive); in experiment [6] (setting [9]), 90.3%; in experiment [6] (setting [10]) it was 76.4%. Besides, the Her2 level in experiment [2] is 82% (inactive). For the same compound, the differential viability (reversal) in experiment [6] (H69AR cells + 2 uM doxorubicin) is -13.9% (inactive). Further, the inhibition in experiment [7] is 2.53% (inactive); in experiment [8], 26.8% (inactive).
With `CC(=O)NC(Cc1cc(C)ccc1C)C(=O)N1CCN(C(=O)Nc2ccc(C(C)=O)cc2)CC1` (stereo not given), the viability was 102% in experiment [1]; 102% (inactive) in experiment [3]; 109% (inactive) in experiment [4]; 88.7% (inactive) in experiment [5]; 94% in experiment [6] (setting [9]); 88.7% in experiment [6] (setting [10]). The Her2 level in experiment [2] was 101% (inactive). Besides, the differential viability (reversal) in experiment [6] (H69AR cells + 2 uM doxorubicin) was -5.32% (inactive). Besides, the inhibition was -4.62% (inactive) in experiment [7] and -11.3% (inactive) in experiment [8].
For the compound `COc1cc(C(=O)Nc2cccc(-c3nc4cc(C)ccc4o3)c2)cc(OC)c1OC`, the viability in experiment [1] is 95%; in experiment [3], 95% (inactive); in experiment [4] it was 66.8% (inactive); in experiment [5] it was 55.7% (inactive); in experiment [6] (setting [9]) it was 51.3%; in experiment [6] (setting [10]) it was 55.7%. Besides, in experiment [2], the Her2 level is 80% (inactive). The differential viability (reversal) in experiment [6] (H69AR cells + 2 uM doxorubicin) is 4.43% (inactive). Also, the inhibition in experiment [7] was -5% (inactive); in experiment [8], 4.76% (inactive).
With `O=C1CC(c2ccc(Cl)cc2)n2nc(N3C(=O)c4ccccc4C3=O)nc2N1` (stereo not given), the viability in experiment [1] was 106%; in experiment [3] it was 106% (inactive); in experiment [4], 95.5% (inactive); in experiment [5] it was 91.8% (inactive); in experiment [6] (setting [9]), 94.1%; in experiment [6] (setting [10]), 91.8%. Moreover, in experiment [2], the Her2 level is 93% (inactive). For the same compound, in experiment [6] (H69AR cells + 2 uM doxorubicin), the differential viability (reversal) is -2.29% (inactive). Moreover, the figures for the inhibition in experiment [7] and in experiment [8] were -3.16% (inactive) and 4.59% (inactive), respectively.
Take `Cc1ccc(C)c(N2CCN(S(=O)(=O)c3ccc4c(c3)OCCO4)CC2)c1`: the viability is 97.5% in experiment [1]; 97.5% (inactive) in experiment [3]; 99.2% (inactive) in experiment [4]; 106% (inactive) in experiment [5]; 101% in experiment [6] (setting [9]); 106% in experiment [6] (setting [10]). In addition, the Her2 level in experiment [2] was 96.5% (inactive). The differential viability (reversal) in experiment [6] (H69AR cells + 2 uM doxorubicin) is 4.96% (inactive). Also, the inhibition in experiment [7] was -4.81% (inactive); in experiment [8], -3.97% (inactive).
